Data taken from ChEMBL document CHEMBL1124378, “Synthesis and pharmacological evaluation of a series of 4-piperazinylpyrazolo[3,4-b]- and -[4,3-b][1,5]benzodiazepines as potential anxiolytics” (J Med Chem, 1989).

Legend:
[1] = biological target: Muscarinic acetylcholine receptor; experiment: Inhibition of [3H]QNB binding to muscarinic cholinergic receptor from male Olac rat brain.
Mus musculus [2] = experiment: Compound administered perorally was evaluated for the hypothermia (rectal temperature) in mice; type: functional
Summary of the method: (§1)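 Groups of three CFW mice (21-23 g) received oral compound in water or 0.5% carboxymethylcellulose. Rectal temperature was taken at 0.25, 2.5 and 5.0 h. Mean change from the group's initial mean was summed over the three times. Hypothermia scored if the summed reduction was >4 °C.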

Rattus norvegicus [3] = experiment: The compound was evaluated for the anticonflict behavior in male wistar rats as rate of responses (timeout) following dose of 20 mg/kg po; type: functional; parameters: unit: responses/min
Summary of the method: (§2)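 Male Wistar rats on 23-h food deprivation, water ad libitum, trained to lever-press for food on continuous reinforcement until stable. Compound or vehicle given orally in randomized sequence 60 min before testing. Responses/min were recorded in reward, timeout and conflict components. Differences from control were tested by Wilcoxon test.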

Rattus norvegicus [4] = species on record: Rattus norvegicus; experiment: compound behavior in rat; type: functional; parameters: unit not given here
Summary of the method: (§3)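 Olac-Wistar rats (180-190 g), eight per group, dosed orally, front paws placed on a 1.5-cm rod 7 cm above the table. Tested at 0.5, 1, 1.5, 2, 3, 4 and 5 h, up to 20 min hold. Each animal's maximum score (0-5 by time held) was summed, giving a group maximum of 40.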

Rattus norvegicus [5] = experiment: The compound was evaluated for the anticonflict behavior in male wistar rats as rate of responses (timeout) following dose of 5.0 mg/kg po; type: functional; parameters: unit: responses/min; summary of the method: as §2
Rattus norvegicus [6] = experiment: The compound was evaluated for the anticonflict behavior in male wistar rats as rate of responses (timeout) following dose of 0 mg/kg po; type: functional; summary of the method: as §2
Rattus norvegicus [7] = experiment: The compound was evaluated for the anticonflict behavior in male wistar rats as rate of responses (timeout) following dose of 10 mg/kg po; type: functional; parameters: unit: responses/min; summary of the method: as §2
Rattus norvegicus [8] = experiment: The compound was evaluated for the anticonflict behavior in male wistar rats as rate of responses (conflict) following dose of 40 mg/kg po; type: functional; summary of the method: as §2
Rattus norvegicus [9] = experiment: The compound was evaluated for the anticonflict behavior in male wistar rats as rate of responses (reward) following dose of 40 mg/kg po; type: functional; summary of the method: as §2
Rattus norvegicus [10] = experiment: The compound was evaluated for the anticonflict behavior in male wistar rats as rate of responses (conflict) following dose of 10 mg/kg po; type: functional; parameters: unit: responses/min; summary of the method: as §2
Rattus norvegicus [11] = experiment: The compound was evaluated for the anticonflict behavior in male wistar rats as rate of responses (reward) following dose of 5.0 mg/kg po; type: functional; parameters: unit: responses/min; summary of the method: as §2
Rattus norvegicus [12] = experiment: Compound administered perorally was evaluated for the conditioned avoidance response in rats; type: functional
Summary of the method: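 Olac-Wistar rats (120-130 g) trained to cross a shuttle box on a 5-s buzzer, with mild shock if no response within 1 s after it ends. Only high-responders used. Groups of five were dosed orally in water or 0.5% carboxymethylcellulose 1 h 50 min before testing. After 10-min habituation they were tested 20 min. Blockade = shocks as % of stimuli presented.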

Rattus norvegicus [13] = experiment: The compound was evaluated for the anticonflict behavior in male wistar rats as rate of responses (conflict) following dose of 0 mg/kg po; type: functional; parameters: unit: responses/min; summary of the method: as §2
Rattus norvegicus [14] = experiment: The compound was evaluated for the anticonflict behavior in male wistar rats as rate of responses (reward) following dose of 10 mg/kg po; type: functional; parameters: unit: responses/min; summary of the method: as §2
[15] = biological target: D(2) dopamine receptor (Bos taurus) (UniProt P20288); experiment: Inhibition of [3H]spiperone binding to dopamine receptor D2 from calf caudate
Rattus norvegicus [16] = experiment: The compound was evaluated for the anticonflict behavior in male wistar rats as rate of responses (reward) following dose of 0 mg/kg po; type: functional; parameters: unit: responses/min; summary of the method: as §2
Rattus norvegicus [17] = experiment: The compound was evaluated for the anticonflict behavior in male wistar rats as rate of responses (conflict) following dose of 5.0 mg/kg po; type: functional; parameters: unit: responses/min; summary of the method: as §2
Rattus norvegicus [18] = experiment: The compound was evaluated for the anticonflict behavior in male wistar rats as rate of responses (reward) following dose of 20 mg/kg po; type: functional; parameters: unit: responses/min; summary of the method: as §2
Rattus norvegicus [19] = experiment: Rotarod response in rat to assess muscular incoordination (following p.o. dosing); type: functional
Summary of the method: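 Male Olac-Wistar rats (140-150 g), five per group, fed ad libitum, dosed orally. Tested 1 and 2 h later on a horizontal rod (2 rpm, 32 mm diameter), maximum 30 s. Mean time compared with vehicle controls by Mann-Whitney U test, significant at p < 0.05.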

Rattus norvegicus [20] = experiment: The compound was evaluated for the anticonflict behavior in male wistar rats as rate of responses (conflic) following dose of 20 mg/kg po; type: functional; parameters: unit: responses/min; summary of the method: as §2
Rattus norvegicus [21] = experiment: The compound was evaluated for the anticonflict behavior in male wistar rats as rate of responses (timeout) following dose of 40 mg/kg po; type: functional; summary of the method: as §2
Mus musculus [22] = experiment: Compound administered perorally was evaluated for the dose below which no catalepsy was observed at any time period; type: functional
Summary of the method: (§4)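 CFW mice (21-23 g), three per group, dosed orally in water or 0.5% carboxymethylcellulose. Checked at 0.25, 2.5 and 5.0 h for holding one hind limb on a 2-cm rubber bung and staying on a vertical grid, judged against a control by a trained observer.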

[23] = biological target: D(2) dopamine receptor (Bos taurus) (UniProt P20288); experiment: Inhibition of [3H]spiperone binding to Dopamine receptor D2 from calf caudate
Mus musculus [24] = experiment: Compound administered perorally was evaluated for the hypothermia (rectal temperature ) in mice; type: functional; summary of the method: as §1
Mus musculus [25] = experiment: Dose below which no catalepsy was observed at any time period (following p.o. dosing); type: functional; summary of the method: as §4
Rattus norvegicus [26] = species on record: Rattus norvegicus; experiment: Compound behavior in rat; type: functional; parameters: unit not given here; summary of the method: as §3
[27] = biological target: Muscarinic acetylcholine receptor; experiment: Compound was evaluated for the inhibition of [3H]QNB binding to Muscarinic acetylcholine receptor from male Olac rat brain.
Rattus norvegicus [28] = experiment: The compound was evaluated for the anticonflict behavior in male wistar rats as rate of responses (conflict) following dose of 2.5 mg/kg po; type: functional; summary of the method: as §2
Rattus norvegicus [29] = experiment: The compound was evaluated for the anticonflict behavior in male wistar rats as rate of responses (reward) following dose of 2.5 mg/kg po; type: functional; summary of the method: as §2
Rattus norvegicus [30] = experiment: The compound was evaluated for the anticonflict behavior in male wistar rats as rate of responses (timeout) following dose of 2.5 mg/kg po; type: functional; summary of the method: as §2
Rattus norvegicus [31] = experiment: Compound administered perorally was evaluated for the conditioned avoidance response in rats

Compound | EDmin (Mus musculus [2]) | Activity (Rattus norvegicus [3]) | Activity (Rattus norvegicus [5]) | Activity (Rattus norvegicus [6]) | Activity (Rattus norvegicus [7]) | Activity (Rattus norvegicus [10]) | Activity (Rattus norvegicus [11]) | ED (Rattus norvegicus [12]) | Activity (Rattus norvegicus [13]) | Activity (Rattus norvegicus [14]) | Activity (Rattus norvegicus [16]) | Activity (Rattus norvegicus [17]) | Activity (Rattus norvegicus [18]) | ED (Rattus norvegicus [19]) | Activity (Rattus norvegicus [20]) | IC50 [23] | EDmin (Mus musculus [24]) | EDmin (Mus musculus [25]) | Activity (Rattus norvegicus [26]) | IC50 [27] | further results
CN1CCN(C2=Nc3cc(F)ccc3Nc3nn(C)cc32)CC1 | 1.6 mg/kg | 15.4 | 5.7 | 5.4 | 7.4 | 9.6 | 45.1 | 100 mg/kg | 3 | 42.1 | 47.3 | 3.9 | 45.9 | >20 mg/kg | 6.9 | – | – | – | – | – | IC50 [1]: 150 µM; Activity (Rattus norvegicus [4]): >100; Activity (Rattus norvegicus [8]): 10.1; Activity (Rattus norvegicus [9]): 48.3; IC50 [15]: 2.6 µM; Activity (Rattus norvegicus [21]): 15.4; EDmin (Mus musculus [22]): 50 mg/kg
CC(C)n1cc2c(n1)Nc1ccc(F)cc1N=C2N1CCN(C)CC1 | – | – | – | – | – | – | – | 25 mg/kg | – | – | – | – | – | 40 mg/kg | – | 1.1 µM | 50 mg/kg | 200 mg/kg | >50 | 7.2 µM | –
CN1CCN(C2=Nc3ccccc3Nc3nn(C)cc32)CC1 | – | – | – | – | – | – | – | >50 mg/kg | – | – | – | – | – | >50 mg/kg | – | 6.3 µM | 50 mg/kg | 200 mg/kg | 50 | 38 µM | –
CCCn1cc2c(n1)Nc1ccc(F)cc1N=C2N1CCN(C)CC1 | – | – | – | – | – | – | – | 40 mg/kg | – | – | – | – | – | 50 mg/kg | – | 0.18 µM | 25 mg/kg | 200 mg/kg | >50 | 16 µM | –
CN1CCN(C2=Nc3ccccc3Nc3c2cnn3C)CC1 | – | – | – | – | – | – | – | >50 mg/kg | – | – | – | – | – | >50 mg/kg | – | 1500 µM | >400 mg/kg | >400 mg/kg | >50 | > 100 µM | –
CN1CCN(C2=Nc3cc(Cl)ccc3Nc3nn(C)cc32)CC1 | 0.8 mg/kg | 9.6 | 7.9 | 2.1 | 6.5 | 8.1 | 27.5 | 10 mg/kg | 1.1 | 26.3 | 24.9 | 6 | 5.4 | >10 mg/kg | 7.8 | – | – | 12.5 mg/kg | – | – | Activity (Rattus norvegicus [28]): 5.6; IC50 [1]: 8.9 µM; Activity (Rattus norvegicus [4]): >25; Activity (Rattus norvegicus [8]): 4.8; Activity (Rattus norvegicus [9]): 14.1; Activity (Rattus norvegicus [29]): 24.9; IC50 [15]: 0.68 µM; Activity (Rattus norvegicus [30]): 9.3; Activity (Rattus norvegicus [21]): 4.6
CN1CCN(C2=Nc3cc(Br)ccc3Nc3nn(C)cc32)CC1 | 12.5 mg/kg | 4.4 | 6 | 2 | 8 | 5 | 22.1 | >5 mg/kg | 0.5 | 23 | 18.7 | 2.6 | 14.1 | >10 mg/kg | 4.1 | 0.68 µM | – | 25 mg/kg | – | > 10 µM | Activity (Rattus norvegicus [28]): 2.2; Activity (Rattus norvegicus [29]): 21.9; Activity (Rattus norvegicus [30]): 2.1
CN1CCN(C2=Nc3cc(F)ccc3Nc3c2cnn3C)CC1 | – | – | – | – | – | – | – | – | – | – | – | – | – | >50 mg/kg | – | – | 100 mg/kg | >200 mg/kg | – | – | ED (Rattus norvegicus [31]): >50 mg/kg
CNC1=Nc2ccc(Cl)cc2C(c2ccccc2)=[N+]([O-])C1 [CHLORDIAZEPOXIDE] | – | 3.7 | 2.2 | 1.4 | 3.4 | 4.2 | 70.8 | – | 0.6 | 68.8 | 70.2 | 1.9 | 54.3 | – | 3.3 | – | – | – | – | – | –
CN1CCN(C2=Nc3cc(Cl)ccc3Nc3ccccc32)CC1 [CLOZAPINE] | – | – | – | – | – | – | – | 30 mg/kg | – | – | – | – | – | 40 mg/kg | – | – | 50 mg/kg | 100 mg/kg | 80 | – | –
